Measured values: article PMC12166265 (Clinical Pharmacology and Therapeutics, 2025)
Read-outs that look alike come from different tables or passages of the source.

Key:
ABCG2 p.Q141K variant = assay type: in vivo, human; details: two p.Q141K (CA) vs nine REF (CC) individuals; T = 0 h
Method in brief: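 Open-label fixed-sequence crossover in 11 healthy non-smoking adults aged 18–64. Single oral rosuvastatin 10 mg given after an overnight fast, with fasting continued 4 h. Heparinised venous plasma was stored at −70°C and analysed by LC–MS. ABCG2 c.421C>A was genotyped blind by PCR and Sanger sequencing. Nine CC and two CA subjects were compared at T = 0 h and by noncompartmental PK, using log-transformed geometric means and unpaired t-tests.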

BCRP [1] = molecular target: T1, BCRP (Homo sapiens, UniProt Q9UNQ0); assay type: cell-based
T1 sequence (Q9UNQ0 1-655): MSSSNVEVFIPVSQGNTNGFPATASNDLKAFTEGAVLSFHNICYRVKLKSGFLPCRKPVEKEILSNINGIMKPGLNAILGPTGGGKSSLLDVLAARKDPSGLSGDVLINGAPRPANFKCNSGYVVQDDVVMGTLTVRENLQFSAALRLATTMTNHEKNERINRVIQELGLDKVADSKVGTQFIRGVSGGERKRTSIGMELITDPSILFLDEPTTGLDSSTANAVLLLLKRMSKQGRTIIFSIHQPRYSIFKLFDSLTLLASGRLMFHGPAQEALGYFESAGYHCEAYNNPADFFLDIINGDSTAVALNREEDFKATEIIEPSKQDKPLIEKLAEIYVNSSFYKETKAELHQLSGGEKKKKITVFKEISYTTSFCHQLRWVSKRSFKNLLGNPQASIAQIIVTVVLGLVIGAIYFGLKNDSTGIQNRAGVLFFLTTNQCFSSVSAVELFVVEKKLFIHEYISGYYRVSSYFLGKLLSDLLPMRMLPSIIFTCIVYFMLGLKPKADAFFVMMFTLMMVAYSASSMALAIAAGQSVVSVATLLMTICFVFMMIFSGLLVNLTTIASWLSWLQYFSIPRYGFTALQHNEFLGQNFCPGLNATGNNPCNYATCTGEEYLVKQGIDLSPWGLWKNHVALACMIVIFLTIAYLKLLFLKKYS
Method in brief: (§1)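 Transporter-overexpressing HEK293 cells were cultured in DMEM with 10% FBS, 1% penicillin/streptomycin and selection antibiotics at 37°C, 5% CO₂. Test compounds were screened at 10 μM and 30 μM, and uptake was quantified as normalised peak areas. For OATP1B1/1B3, uptake was compared with empty-vector cells, and for OATP1B1 also with cells treated with the inhibitor cyclosporine A.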

P-gp = P-gp (Homo sapiens, UniProt P08183); test: Inhibitor screening of [3H]digoxin accumulation in HEK293 cells expressing P-gp; assay type: cell-based
Method in brief: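 HEK293 lines overexpressing the named transporter were grown in DMEM with 10% FBS, 1% penicillin/streptomycin and line-specific selection antibiotics, at 37°C, humidified, 5% CO₂. Cell-based uptake assays measured inhibition of transporter activity.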

OATP1B3 = molecular target: T2, OATP1B3 (Homo sapiens, UniProt Q9NPD5); test: Substrate screening in HEK293 cells expressing OATP1B3; assay type: cell-based
T2 sequence (Q9NPD5 1-702): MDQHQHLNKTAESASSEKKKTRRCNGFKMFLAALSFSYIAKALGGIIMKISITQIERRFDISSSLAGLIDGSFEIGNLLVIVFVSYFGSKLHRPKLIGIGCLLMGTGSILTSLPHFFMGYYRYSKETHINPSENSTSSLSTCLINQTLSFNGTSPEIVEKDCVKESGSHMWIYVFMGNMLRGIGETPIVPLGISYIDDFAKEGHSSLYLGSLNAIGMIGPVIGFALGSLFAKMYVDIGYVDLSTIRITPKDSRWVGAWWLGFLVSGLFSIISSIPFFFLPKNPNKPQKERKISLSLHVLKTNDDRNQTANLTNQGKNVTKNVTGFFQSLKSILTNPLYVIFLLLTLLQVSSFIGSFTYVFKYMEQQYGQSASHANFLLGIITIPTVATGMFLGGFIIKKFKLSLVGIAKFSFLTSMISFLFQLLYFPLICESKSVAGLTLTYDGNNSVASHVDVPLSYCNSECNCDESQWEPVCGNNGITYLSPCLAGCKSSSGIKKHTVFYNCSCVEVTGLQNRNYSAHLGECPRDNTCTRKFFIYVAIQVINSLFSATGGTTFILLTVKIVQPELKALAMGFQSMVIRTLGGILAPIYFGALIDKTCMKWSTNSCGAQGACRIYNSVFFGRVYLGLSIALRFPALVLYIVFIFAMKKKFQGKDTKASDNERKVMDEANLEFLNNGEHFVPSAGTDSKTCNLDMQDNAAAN
Method in brief: as §1

OATP1B1 = molecular target: T3, OATP1B1 (Homo sapiens, UniProt Q9Y6L6); assay type: cell-based; details: HEK293 OATP1B1 cells
T3 sequence (Q9Y6L6 1-691): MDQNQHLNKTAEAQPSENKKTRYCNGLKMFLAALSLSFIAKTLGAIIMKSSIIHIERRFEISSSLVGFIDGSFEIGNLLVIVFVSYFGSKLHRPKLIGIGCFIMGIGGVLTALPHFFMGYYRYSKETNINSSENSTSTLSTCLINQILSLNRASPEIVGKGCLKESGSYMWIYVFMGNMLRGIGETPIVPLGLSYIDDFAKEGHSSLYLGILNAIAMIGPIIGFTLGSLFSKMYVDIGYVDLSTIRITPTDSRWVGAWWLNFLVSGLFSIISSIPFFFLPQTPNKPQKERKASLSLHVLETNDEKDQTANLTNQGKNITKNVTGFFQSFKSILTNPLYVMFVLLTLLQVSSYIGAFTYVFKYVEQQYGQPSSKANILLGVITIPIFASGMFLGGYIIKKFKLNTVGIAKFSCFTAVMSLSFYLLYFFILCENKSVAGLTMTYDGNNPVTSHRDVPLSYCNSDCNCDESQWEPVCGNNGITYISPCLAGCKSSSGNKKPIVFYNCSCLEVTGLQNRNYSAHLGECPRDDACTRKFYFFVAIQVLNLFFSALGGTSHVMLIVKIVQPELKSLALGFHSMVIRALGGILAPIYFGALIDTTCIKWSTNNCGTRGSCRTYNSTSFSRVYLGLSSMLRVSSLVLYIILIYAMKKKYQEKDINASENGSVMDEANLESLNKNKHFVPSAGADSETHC
Method in brief: as §1

[2] = assay type: in vivo, human; details: for Effect of eltrombopag administration on plasma concentrations (in words): eltrombopag 75 mg daily for 5 days
BCRP [3] = details: 14 healthy males, BMS-986371; cited from earlier work
[4] = both, human, plasma, oral, 10 mg
[5] = both, human, plasma, oral, 10 mg, AUC0−4, rosuvastatin alone arm, geometric mean (90% CI)
[6] = both, human, plasma, oral, AUC0−4, rosuvastatin + eltrombopag arm, geometric mean (90% CI)

P-gp, sequence (P08183 whole entry): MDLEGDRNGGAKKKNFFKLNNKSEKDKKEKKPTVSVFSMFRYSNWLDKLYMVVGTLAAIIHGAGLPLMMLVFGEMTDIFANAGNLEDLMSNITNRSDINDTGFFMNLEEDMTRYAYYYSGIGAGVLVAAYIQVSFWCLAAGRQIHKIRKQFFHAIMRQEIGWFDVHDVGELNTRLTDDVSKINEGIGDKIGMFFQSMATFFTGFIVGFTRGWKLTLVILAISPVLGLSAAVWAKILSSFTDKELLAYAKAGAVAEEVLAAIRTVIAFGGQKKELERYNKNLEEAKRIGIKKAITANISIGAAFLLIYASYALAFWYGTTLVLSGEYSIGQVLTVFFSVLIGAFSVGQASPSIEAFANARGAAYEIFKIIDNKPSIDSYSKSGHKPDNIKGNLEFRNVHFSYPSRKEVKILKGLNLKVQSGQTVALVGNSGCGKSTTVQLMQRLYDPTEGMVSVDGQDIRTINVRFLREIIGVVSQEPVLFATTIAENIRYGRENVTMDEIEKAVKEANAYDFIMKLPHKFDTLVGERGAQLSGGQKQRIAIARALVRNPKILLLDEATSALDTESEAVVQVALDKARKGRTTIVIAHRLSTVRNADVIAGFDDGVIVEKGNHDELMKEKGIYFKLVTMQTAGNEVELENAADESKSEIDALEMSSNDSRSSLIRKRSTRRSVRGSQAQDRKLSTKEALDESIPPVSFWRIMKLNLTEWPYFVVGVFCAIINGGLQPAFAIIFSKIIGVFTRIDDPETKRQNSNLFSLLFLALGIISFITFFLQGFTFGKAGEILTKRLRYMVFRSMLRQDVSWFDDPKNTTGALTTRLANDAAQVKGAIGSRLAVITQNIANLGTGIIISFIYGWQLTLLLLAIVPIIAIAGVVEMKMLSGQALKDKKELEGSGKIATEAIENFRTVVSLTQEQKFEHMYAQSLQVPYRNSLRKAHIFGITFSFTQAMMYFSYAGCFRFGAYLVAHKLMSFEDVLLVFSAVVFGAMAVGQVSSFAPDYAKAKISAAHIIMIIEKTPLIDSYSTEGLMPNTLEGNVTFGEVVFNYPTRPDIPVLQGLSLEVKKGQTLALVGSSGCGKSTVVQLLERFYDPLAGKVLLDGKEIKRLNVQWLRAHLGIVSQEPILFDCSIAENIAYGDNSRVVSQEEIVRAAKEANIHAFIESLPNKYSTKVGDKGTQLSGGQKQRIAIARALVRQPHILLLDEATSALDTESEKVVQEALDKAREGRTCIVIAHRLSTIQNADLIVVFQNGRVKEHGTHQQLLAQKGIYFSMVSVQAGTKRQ

SMILES: O=C(O)c1c(O)c(Cl)cc(Br)c1O [BCDBA, 3‐bromo‐5‐chloro‐2,6‐dihydroxybenzoic acid]
- Baseline concentrations, heterozygous p.Q141K vs homozygous reference allele (ABCG2 p.Q141K variant): significantly higher
- Uptake in BCRP-expressing HEK293 cells compared to same cell line with Ko143 (BCRP [1]; 10 μM and 30 μM, 30 min): significantly reduced
- BCRP substrate classification (BCRP [1]; HEK293 BCRP cells): BCRP substrates
- Effect on intracellular accumulation of P-gp substrate [3H]digoxin (P-gp): did not affect
- OATP1B3 substrate classification (OATP1B3): not substrates
- OATP1B1 substrate classification (OATP1B1): not substrates
- AUC0−24, geometric mean ratio (90% CI) of rosuvastatin + eltrombopag arm to rosuvastatin alone arm ([2]; both, human, plasma, oral): 0.95 (0.89–1.02); P = 0.38
- C0 at 0 h ([2]; both, human, plasma, oral): 0.57 ng/mL
- Cmax ([2]; both, human, plasma, oral): 0.7 ng/mL
- C0 at 0 h [2, 4]: 0.64 ng/mL
- Cmax [2, 4]: 0.7 ng/mL
- AUC(0-t) [2, 5]: 2.13 ng·h/mL
- AUC(0-t) [2, 6]: 2.1 ng·h/mL
- Effect of eltrombopag administration on plasma concentrations (in words) [2]: did not lead to corresponding increases
- AUC0−4, geometric mean ratio (90% CI) of rosuvastatin + eltrombopag arm to rosuvastatin alone arm ([2]; human, in vivo): 0.98 (0.91–1.07); P = 0.78
- Cmax, geometric mean ratio (90% CI) of rosuvastatin + eltrombopag arm to rosuvastatin alone arm ([2]; human, in vivo): 1.01 (0.93–1.09); P = 0.96
- Food effects, fasted (AUC0−4) vs fed (AUC4−8) ([2]; human, in vivo): No food effects

SMILES: Cc1cc2nc3c(=O)[nH]c(=O)nc-3n(C[C@H](O)[C@H](O)[C@H](O)CO)c2cc1C [Riboflavin]
- Baseline concentrations, heterozygous p.Q141K vs homozygous reference allele (ABCG2 p.Q141K variant): no association
- Increase in riboflavin AUC0−4 (BCRP [3]): 1.25 fold
- Increase in riboflavin AUC0−24 (BCRP [3]): 1.14 fold
- Increase in riboflavin Cmax (BCRP [3]): 1.11 fold
- C0 at 0 h ([2]; both, human, plasma, oral): 2.79 ng/mL
- Cmax ([2]; both, human, plasma, oral): 3.61 ng/mL
- AUC [2, 4]: 11.7 ng·h/mL
- C0 at 0 h [2, 4]: 2.72 ng/mL
- Cmax [2, 4]: 4.16 ng/mL
- AUC(0-t) [2, 5]: 10.6 ng·h/mL
- AUC(0-t) ([2]; both, human, plasma, oral, 10 mg, AUC0−24, rosuvastatin alone arm, geometric mean (90% CI)): 65.9 ng·h/mL
- AUC(0-t) ([2]; both, human, plasma, oral, 10 mg, mean riboflavin AUC0−4, fasted state, rosuvastatin alone arm): 10.6 ng·h/mL
- AUC(0-t) [2, 6]: 10.2 ng·h/mL
- AUC(0-t) ([2]; both, human, plasma, oral, AUC0−24, rosuvastatin + eltrombopag arm, geometric mean (90% CI)): 65.6 ng·h/mL
- AUC(0-t) ([2]; both, human, plasma, oral, mean riboflavin AUC0−4, fasted state, in the presence of eltrombopag): 9.7 ng·h/mL
- Effect of eltrombopag administration on plasma concentrations (in words) [2]: did not lead to corresponding increases
